From ChEMBL document CHEMBL1149845, “Synthesis, cytotoxic activities and structure-activity relationships of topoisomerase I inhibitors: indolizinoquinoline-5,12-dione derivatives” (Bioorg Med Chem, 2008)

Tests used:
[1] = tested on: HL-60; test: Cytotoxicity against human HL60 cells after 2 days by MTT assay; assay type: functional, cell-based; conditions: HL-60, 48 h
How it was run: (§1)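 Cells grown in RPMI-1640 with 10% FBS, penicillin 100 U/mL and streptomycin 100 µg/mL at 37 °C, 5% CO2, passage 3–6. Exponential-phase cells seeded at 5 × 10⁴–1 × 10⁵ cells/ml, grown overnight, then exposed for 2 days to compounds predissolved in DMSO at selected concentrations. Viability read by MTT.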

[2] = tested on: MCF7; test: Cytotoxicity against human MCF7 cells after 2 days by MTT assay; assay type: functional, cell-based; conditions: MCF7, 48 h; how it was run: as §1
[3] = tested on: NCI-H460; test: Cytotoxicity against human NCI-H460 cells after 2 days by MTT assay; assay type: functional, cell-based; conditions: NCI-H460, 48 h; how it was run: as §1
[4] = Cytotoxicity against human GLC82 cells after 2 days by MTT assay; assay type: functional, cell-based; conditions: GLC82, 48 h; how it was run: as §1
[5] = organism: Bos taurus; test: Inhibition of calf thymus topoisomerase 1-mediated supercoiled plasmid DNA relaxation at 125 uM
[6] = organism: Bos taurus; test: Inhibition of calf thymus topoisomerase 1-mediated supercoiled plasmid DNA relaxation at 0.2 uM
How it was run: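 Calf thymus TOP1 relaxation of 0.5 µg pBR322 in 20 µL buffer (20 mM Tris pH 7.5, 0.1 mM EDTA, 10 mM MgCl2, 50 µg/mL acetylated BSA, 100 mM KCl), compound from DMSO. Started by adding DNA, 30 min at 37 °C, stopped with loading buffer. 1% agarose gel in Tris-borate/EDTA at 5 V/cm, ethidium bromide stain. Supercoiled DNA quantified densitometrically.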

Row | Structure (SMILES) | IC50 [1] [µM] | IC50 [2] [µM] | IC50 [3] [µM] | IC50 [4] [µM] | inhibition [5] [%] | inhibition [6] [%]
1 | CC(=O)c1c2c(n3cccc(Cl)c13)C(=O)c1cccnc1C2=O | 2.2 | 16.1 | 1.5 | 16.1 |  | 
2 | CCOC(=O)c1c2c(n3cccc(N)c13)C(=O)c1cccnc1C2=O | > 25 | > 25 | 19 | 23.5 |  | 
3 | CCOC(=O)c1c2c(n3cccc(F)c13)C(=O)c1cccnc1C2=O | 5.51 | 6.2 | 1.2 | 1.7 |  | 
4 | CCOC(=O)c1c2c(n3cccc(Cl)c13)C(=O)c1cccnc1C2=O | 15.4 | 19.9 | 2.2 | 9.73 |  | 
5 | CC(=O)c1c2c(n3cccc(O)c13)C(=O)c1cccnc1C2=O | > 25 |  | > 25 | 16.3 |  | 
6 | CC(=O)c1c2c(n3cccc(F)c13)C(=O)c1ncccc1C2=O | 0.17 | 2.31 | < 0.25 | 5.26 |  | 
7 | CC(=O)c1c2c(n3cccc(Br)c13)C(=O)c1cccnc1C2=O | 1.56 | 12.4 | 0.2 | 4.68 |  | 
8 | CCOC(=O)c1c2c(n3cccc(O)c13)C(=O)c1cccnc1C2=O | > 25 | > 25 | 23.3 | 23.8 |  | 
9 | O=C1c2cccnc2C(=O)c2c1cc1ccccn21 | 17 | > 25 | 15.6 | 11.5 |  | 
10 | CC(=O)c1c2c(n3cccc(N)c13)C(=O)c1ncccc1C2=O | 22.3 | > 25 | > 25 | 12.2 |  | 
11 | CCOC(=O)c1c2c(n3ccccc13)C(=O)c1cccnc1C2=O | 14.5 | 6.38 | 1.9 | 2.4 |  | 
12 | CC[C@@]1(O)C(=O)OCc2c1cc1n(c2=O)Cc2cc3ccccc3nc2-1 |  |  |  |  | 81.3 | 
13 | CCOC(=O)c1c2c(n3cccc(Cl)c13)C(=O)c1ncccc1C2=O | 6.52 | 7.37 | 2.1 | < 0.25 | 100 | 5.8
14 | CCOC(=O)c1c2c(n3cccc(Br)c13)C(=O)c1cccnc1C2=O | 11.5 | 20.8 | 2.4 | 1.1 |  | 
15 | CC(=O)c1c2c(n3cccc(Br)c13)C(=O)c1ncccc1C2=O | 0.21 | 11.7 | 2.15 | 2.01 |  | 
16 | CCOC(=O)c1c2c(n3cccc(C)c13)C(=O)c1ncccc1C2=O | 0.22 | 14.5 |  | 1.83 |  | 

Row | Structure (SMILES) | IC50 [1] [µM] | IC50 [2] [µM] | IC50 [3] [µM] | IC50 [4] [µM] | inhibition [5] [%] | inhibition [6] [%]
17 | CCOC(=O)c1c2c(n3cccc(F)c13)C(=O)c1ncccc1C2=O | 1.37 | 7.01 | < 0.25 | < 0.25 |  | 
18 | O=C1c2cc3ccccn3c2C(=O)c2cccnc21 | 14.7 | 20.2 | 12.3 | 16.7 |  | 
19 | CCOC(=O)c1c2c(n3ccccc13)C(=O)c1ncccc1C2=O | 0.88 | 0.96 | < 0.25 | < 0.25 |  | 
20 | CCOC(=O)c1c2c(n3cccc(O)c13)C(=O)c1ncccc1C2=O | > 25 | > 25 | > 25 | 7.2 |  | 
21 | CCOC(=O)c1c2c(n3cccc(Br)c13)C(=O)c1ncccc1C2=O | 9.32 | 10.3 | 2 | < 0.25 |  | 
22 | CCOC(=O)c1c2c(n3ccccc13)C(=O)c1ccccc1C2=O | > 25 | > 25 |  | > 25 |  | 
23 | CCOC(=O)c1c2c(n3cccc(C)c13)C(=O)c1cccnc1C2=O | 11.7 | > 25 |  | 9.27 |  | 
24 | CC(=O)c1c2c(n3cccc(Cl)c13)C(=O)c1ncccc1C2=O | 0.19 | 7.83 | 0.23 | 6.85 |  | 
25 | CCOC(=O)c1c2c(n3cccc(N)c13)C(=O)c1ncccc1C2=O | 16.4 | 20.9 | 17.6 | 23.4 |  | 
26 | Cc1c2c(n3ccccc13)C(=O)c1ncccc1C2=O | 12.5 | > 25 | 12.2 | 14.2 |  | 
27 | CC(=O)c1c2c(n3ccccc13)C(=O)c1cccnc1C2=O | 14.7 | 12.7 | 1.4 | 1.9 |  | 
28 | Cc1c2c(n3ccccc13)C(=O)c1cccnc1C2=O | > 25 | > 25 | > 25 | 21.5 |  | 
29 | CC(=O)c1c2c(n3cccc(N)c13)C(=O)c1cccnc1C2=O | 15.8 | > 25 | 10.3 | 10.3 |  | 
30 | CC(=O)c1c2c(n3ccccc13)C(=O)c1ncccc1C2=O | 0.86 | 7.92 | < 0.25 | < 0.25 |  | 
31 | CC(=O)c1c2c(n3cccc(O)c13)C(=O)c1ncccc1C2=O | > 25 | 17.6 | 24.9 | 19.5 |  | 
32 | CC(=O)c1c2c(n3cccc(F)c13)C(=O)c1cccnc1C2=O | 1.39 | 9.28 | 6.75 | 12.7 |  | 
